Active and inactive are the calls of the source. The rule behind the calls is not given here.
How the values were obtained:
[1] = target: T1, Ectonucleotide pyrophosphatase/phosphodiesterase family member 1 (Homo sapiens) (UniProt P22413); assay: Inhibition of human NPP1 in human Saos2 cells assessed as production of p-nitrophenol using pnp-TMP as the substrate […]; assay type: cell-based; conditions: SAOS-2
T1 sequence (whole entry): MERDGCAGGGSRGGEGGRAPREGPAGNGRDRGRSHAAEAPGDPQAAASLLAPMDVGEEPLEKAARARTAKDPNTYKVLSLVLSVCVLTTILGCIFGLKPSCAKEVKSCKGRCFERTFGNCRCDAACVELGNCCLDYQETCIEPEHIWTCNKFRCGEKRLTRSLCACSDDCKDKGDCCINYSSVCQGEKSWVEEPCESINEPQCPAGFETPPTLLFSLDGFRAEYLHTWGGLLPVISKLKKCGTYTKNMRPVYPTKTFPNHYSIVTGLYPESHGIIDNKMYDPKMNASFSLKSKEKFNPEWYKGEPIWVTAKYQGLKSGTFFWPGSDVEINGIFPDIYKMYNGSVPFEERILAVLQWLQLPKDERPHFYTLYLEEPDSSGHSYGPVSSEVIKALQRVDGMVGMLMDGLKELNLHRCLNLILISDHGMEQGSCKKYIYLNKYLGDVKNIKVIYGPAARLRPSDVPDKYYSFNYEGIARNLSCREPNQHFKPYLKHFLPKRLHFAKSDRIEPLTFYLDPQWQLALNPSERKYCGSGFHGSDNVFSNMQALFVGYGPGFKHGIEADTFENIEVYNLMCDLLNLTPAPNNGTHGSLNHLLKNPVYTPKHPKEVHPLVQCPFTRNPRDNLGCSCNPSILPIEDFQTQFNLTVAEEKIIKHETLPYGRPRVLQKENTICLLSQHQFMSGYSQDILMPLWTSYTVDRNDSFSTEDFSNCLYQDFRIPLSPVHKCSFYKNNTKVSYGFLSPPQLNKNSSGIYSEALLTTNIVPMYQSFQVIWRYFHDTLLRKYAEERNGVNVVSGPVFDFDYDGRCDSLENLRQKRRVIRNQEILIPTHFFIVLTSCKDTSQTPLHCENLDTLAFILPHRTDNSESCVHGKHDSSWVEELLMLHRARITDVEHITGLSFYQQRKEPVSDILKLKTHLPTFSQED

P2Y purinoceptor 1 = P2Y purinoceptor 1 (Homo sapiens, UniProt P47900); assay: Ratio EC50 for ATP to compound for GFP tagged-human P2Y1 receptor expressed in human 1321N1 cells assessed as elevation in calcium level after 30 mins by fluorescence spectrophotometric analysis; assay type: functional, cell-based
[2] = target: T1, Ectonucleotide pyrophosphatase/phosphodiesterase family member 1 (Homo sapiens); assay: Inhibition of human NPP1 expressed in COS7 cells assessed as amount of inorganic phosphate released using ATP as the substrate at 100 uM after 15 mins by malachite green reagent method; assay type: cell-based; conditions: COS-7
[3] = target: T2, Ectonucleoside triphosphate diphosphohydrolase 8 (Homo sapiens) (UniProt Q5MY95); assay: Inhibition of human NTPDase8 expressed in COS7 cells assessed as amount of inorganic phosphate released using ATP as the substrate at 100 uM after 15 mins by malachite green reagent method; assay type: cell-based; conditions: COS-7
T2 sequence (whole entry): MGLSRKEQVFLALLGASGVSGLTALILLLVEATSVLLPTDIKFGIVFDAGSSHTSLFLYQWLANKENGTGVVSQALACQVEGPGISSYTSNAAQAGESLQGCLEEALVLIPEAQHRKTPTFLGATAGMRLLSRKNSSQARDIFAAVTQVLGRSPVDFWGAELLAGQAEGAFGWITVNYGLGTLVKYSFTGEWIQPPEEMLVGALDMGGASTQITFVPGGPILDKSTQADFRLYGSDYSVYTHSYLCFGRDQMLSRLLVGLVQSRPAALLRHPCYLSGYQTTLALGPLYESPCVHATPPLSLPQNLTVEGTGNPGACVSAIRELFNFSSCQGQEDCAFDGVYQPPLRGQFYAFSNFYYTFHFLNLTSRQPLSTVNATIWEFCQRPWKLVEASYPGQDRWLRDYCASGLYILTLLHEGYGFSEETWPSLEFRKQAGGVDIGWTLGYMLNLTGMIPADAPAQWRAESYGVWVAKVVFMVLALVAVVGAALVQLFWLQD
How it was run: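 Protein extracts of transfected COS-7 cells (ecto-5'-nucleotidase: 100 μM AMP substrate; NTPDases: 100 μM ATP) were preincubated 3 min at 37 °C in Tris-Ringer pH 7.3 with inhibitor at 100 μM final. After 15 min, malachite green stop; Pi read at 630 nm. Activity given as % of substrate-only control. Mean ± SD of three experiments in triplicate.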

P2Y purinoceptor 11 = target: T3, P2Y purinoceptor 11 (Homo sapiens, UniProt Q96G91); assay: Agonist activity at GFP tagged-human P2Y11 receptor expressed in human 1321N1 cells assessed as elevation in calcium level after 30 mins by fluorescence spectrophotometric analysis; assay type: functional, cell-based
T3 sequence (Q96G91 whole entry): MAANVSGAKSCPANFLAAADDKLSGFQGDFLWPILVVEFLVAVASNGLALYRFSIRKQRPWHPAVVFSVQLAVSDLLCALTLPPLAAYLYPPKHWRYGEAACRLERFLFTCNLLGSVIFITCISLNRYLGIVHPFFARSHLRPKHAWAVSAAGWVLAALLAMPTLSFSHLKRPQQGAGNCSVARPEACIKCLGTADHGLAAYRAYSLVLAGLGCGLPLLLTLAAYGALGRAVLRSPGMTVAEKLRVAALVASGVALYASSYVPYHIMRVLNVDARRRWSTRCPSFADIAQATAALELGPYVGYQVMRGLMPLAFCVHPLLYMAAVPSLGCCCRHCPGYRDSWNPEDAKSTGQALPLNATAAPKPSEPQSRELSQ

[4] = target: T4, Ectonucleoside triphosphate diphosphohydrolase 2 (Homo sapiens) (UniProt Q9Y5L3); assay: Activity of human NTPDase2 expressed in COS7 cells assessed as amount of inorganic phosphate released using ATP as the substrate at 100 uM after 15 mins by malachite green reagent method; assay type: cell-based; conditions: COS-7
T4 sequence (whole entry): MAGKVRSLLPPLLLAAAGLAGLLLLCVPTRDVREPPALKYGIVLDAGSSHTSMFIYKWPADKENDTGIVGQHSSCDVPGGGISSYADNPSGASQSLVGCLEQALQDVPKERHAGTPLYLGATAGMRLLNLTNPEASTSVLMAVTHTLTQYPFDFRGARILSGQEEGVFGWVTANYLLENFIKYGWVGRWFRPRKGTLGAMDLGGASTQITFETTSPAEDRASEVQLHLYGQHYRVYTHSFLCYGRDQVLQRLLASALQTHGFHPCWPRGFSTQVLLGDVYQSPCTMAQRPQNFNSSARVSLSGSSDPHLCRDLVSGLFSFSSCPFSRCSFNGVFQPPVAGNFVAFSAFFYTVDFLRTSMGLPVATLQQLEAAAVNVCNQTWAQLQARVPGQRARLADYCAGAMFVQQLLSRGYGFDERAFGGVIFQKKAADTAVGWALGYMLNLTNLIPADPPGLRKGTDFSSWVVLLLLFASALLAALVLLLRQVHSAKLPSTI
How it was run: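 Crude membrane-enriched protein extract of transiently transfected COS-7 cells, preincubated 3 min at 37 °C in Tris-Ringer buffer pH 7.3. Reaction started with 100 μM ATP, or with the analogue alone at 100 μM to test it as substrate. Stopped after 15 min with malachite green reagent; released Pi read at 630 nm. Mean ± SD, n = 3.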

P2Y purinoceptor 1, sequence (P47900 whole entry): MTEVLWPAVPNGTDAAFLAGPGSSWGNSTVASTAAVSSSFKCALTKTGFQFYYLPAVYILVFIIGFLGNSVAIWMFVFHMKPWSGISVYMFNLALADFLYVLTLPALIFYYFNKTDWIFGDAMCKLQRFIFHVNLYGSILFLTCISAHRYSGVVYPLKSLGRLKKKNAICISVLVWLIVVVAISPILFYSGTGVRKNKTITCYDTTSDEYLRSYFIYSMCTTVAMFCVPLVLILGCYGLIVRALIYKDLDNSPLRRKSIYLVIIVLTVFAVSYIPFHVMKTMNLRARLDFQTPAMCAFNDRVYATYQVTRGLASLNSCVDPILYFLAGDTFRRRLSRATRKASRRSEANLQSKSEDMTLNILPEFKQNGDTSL

inhibition [1] | Ratio EC50 (P2Y purinoceptor 1) | inhibition [2] | inhibition [3] | EC50 (P2Y purinoceptor 11) | Activity [4] | Compound
80% | 200 | > 90% | inactive | – | – | Nc1ncnc2c1ncn2[C@H]1C[C@H](O)[C@@H](COP(=O)(O)CP(=O)(O)OP(=O)(O)CP(=O)(O)OC[C@H]2O[C@@H](n3cnc4c(N)ncnc43)C[C@@H]2O)O1
90% | 2 | > 90% | inactive | 13 µM | – | BP(=O)(OP(=O)(O)CP(=O)(O)OC[C@H]1O[C@@H](n2cnc3c(N)ncnc32)[C@H](O)[C@@H]1O)OP(=O)(O)CP(=O)(O)OC[C@H]1O[C@@H](n2cnc3c(N)ncnc32)[C@H](O)[C@@H]1O
80% | 60 | 70% | inactive | ≥ 40 µM | 0.1% | Nc1ncnc2c1ncn2[C@@H]1O[C@H](COP(=O)(O)CP(=O)(O)OP(=O)(O)CP(=O)(O)OC[C@H]2O[C@@H](n3cnc4c(N)ncnc43)[C@H](O)[C@@H]2O)[C@@H](O)[C@H]1O
90% | > 200 | 70% | inactive | – | 0.2% | BP(=O)(OP(=O)(O)CP(=O)(O)OC[C@H]1O[C@@H](n2cnc3c(N)ncnc32)C[C@@H]1O)OP(=O)(O)CP(=O)(O)OC[C@H]1O[C@@H](n2cnc3c(N)ncnc32)C[C@@H]1O
